The array DNA melting data of Ke et al. (doi:10.1101/2024.01.08.574731)

Tests used:
[1] = folding enthalpy; higher = less favourable; fluorescence melt of hairpins on a sequencing array, two-state fit; conditions: sodium 0.088 M
How it was run: (§1)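 Melting temperature and folding enthalpy were derived from bootstrapped two-state fits. The fitted temperatures were raised by 9.35 °C to agree with UV melts, and four replicates were combined by inverse variance. The underlying data were Cy3 fluorescence images of library hairpins, with annealed Cy3 and quencher oligos, on a sequenced MiSeq flow cell in 50 mM Na-HEPES pH 8.0, 25 mM NaCl, taken in 2.5 °C steps up to 60 °C, normalised to pre-quench Cy3 and to control constructs.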

[2] = melting temperature; fluorescence melt of hairpins on a sequencing array, two-state fit, raised by 9.35 °C to match UV melts; conditions: sodium 0.088 M
How it was run: as §1

| Sequence | folding enthalpy [1] [kcal/mol] | Tm [2] [°C] |
| --- | --- | --- |
| GATTACGGAAACGTGATC (((.(((....))).))) | -37.1 | 45.9 |
| CGCTCGGAAACGAGAGCG ((((((....)))..))) | -25.7 | 52.2 |
| GCTACGGGAAACTGTAGC (((((.(....).))))) | -48.3 | 52.1 |
| GCCAGGCGAAAGCGTCGC ((.(.((....)).).)) | -8.31 | 40.7 |
| GGTGTCGAAAGACTGACC ((((((....)))..))) | -18.4 | 40.5 |
| GGTGCACCGAAAGGTACC (((..(((....)))))) | -11.6 | 37.6 |
| GTCTTTCGAAAGAAGAC (((.(((....)))))) | -25.1 | 38.5 |
| GAATCCCCGAAAGGGTTC (((..(((....)))))) | -14.4 | 31 |
| GATCTGGTACCAGATC ((((((....)))))) | -37.8 | 56 |
| GCGAAGCGAAAGCCACGC (((..((....))..))) | -8.54 | 42.5 |
| GCTCAGCGAAAGCTACGC ((..(((....)))..)) | -11.4 | 35 |
| GTGCGCGAAAGCGGCCAC ((((((....)))..))) | -11.5 | 45.9 |
| GCGTGTGTACGC ((((....)))) | -25.7 | 53.3 |
| GTTAAGGAAACTTAAC ((((((....)))))) | -29 | 43 |
| GCGAAGTCGAAAGACCGC (((..(((....)))))) | -26.9 | 52.5 |
| GTGGGTACGAAAGTACAC (((..(((....)))))) | -31.6 | 55 |
| GATCCAAGGTGGATC ((((((...)))))) | -32.6 | 51.1 |
| GCGATGACGAAAGTCCGC (((..(((....)))))) | -20 | 52 |
| GAGTGTGGAAACGCACTC (((((.(....).))))) | -42.1 | 52.8 |
| GGGCGCGAAAGCGAACCC ((((((....)))..))) | -14 | 59.3 |
| GCCCGGCGAAAGCTCGGC (((..((....))..))) | -16.4 | 52.7 |
| GCAGGCGAAAGCCGGTGC ((((((....)))..))) | -14.5 | 53.8 |
| GCAGCCGAAAGGCCCTGC ((((((....)))..))) | -12.5 | 34.8 |

| Sequence | folding enthalpy [1] [kcal/mol] | Tm [2] [°C] |
| --- | --- | --- |
| GCTATGCGAAAGCAGGGC ((..(((....)))..)) | -22.2 | 54.8 |
| GCGCGCGAAAGCGATCGC ((((((....)))..))) | -18.5 | 52.8 |
| GGGAATGGAAACACTCCC ((((.((....)).)))) | -29.3 | 36.9 |
| GATCTGGGGGCAGATC ((((((....)))))) | -41 | 51 |
| GATCAAAGTTTTGATC ((((((....)))))) | -29.2 | 46.1 |
| GGATGCGAAAGCACATCC ((((((....)))..))) | -19.2 | 42.2 |
| GCATTGCGAAAGCGTTGC (((..((....))..))) | -21.9 | 47.5 |
| GAGGGTGGAAACACCTTC ((.((((....)))).)) | -15.9 | 47 |
| GGCTGCGGAAACGCAGTC (.(((((....))))).) | -22.4 | 66.1 |
| GATCTTGGGGAAGATC ((((((....)))))) | -29.1 | 40.8 |
| GCCGTGCGAAAGCGTGGC (((..((....))..))) | -37.1 | 63.4 |
| GACGACCGAAAGGTTGTC (((.(((....))).))) | -42.3 | 63.4 |
| GTACAAGGAAACTTGTAC (((((((....))))))) | -38.9 | 53.2 |
| GCTGCGCGAAAGCCCAGC ((((.((....)).)))) | -31.1 | 63.5 |
| GATCCGGCACGGATC ((((((...)))))) | -36 | 69.2 |
| GAGTGCGGAAACGCACCC (.(((((....))))).) | -8.77 | 45.8 |
| GATCTTTCTTAAGATC ((((((....)))))) | -37.3 | 44.9 |
| GAGAGCGAAAGCTGGCTC ((((((....)))..))) | -13.5 | 37.2 |
| GGTAACGAAAGTTATACC ((((((....)))..))) | -22.1 | 32.6 |
| GTCCTACGAAAGTAAGAC (((.(((....))).))) | -27.3 | 37 |
| GTAATACGAAAGTATAC (((.(((....)))))) | -16 | 34.5 |
| GGTGCCGAAAGGCTAACC ((((((....)))..))) | -15.3 | 50.7 |
| GATCTATACATAGATC ((((((....)))))) | -37.1 | 46.4 |

| Sequence | folding enthalpy [1] [kcal/mol] | Tm [2] [°C] |
| --- | --- | --- |
| GTAAGCGAAAGCTGATAC ((((((....)))..))) | -12.2 | 29.8 |
| GTCGTGGGAAACCACGGC (.(((((....))))).) | -40.4 | 59.9 |
| GTCCACGAAAGTGAAGAC ((((((....)))..))) | -23.1 | 40.4 |
| GGTTTGTCGAAAGACACC (((..(((....)))))) | -10.9 | 31.2 |
| GTGCACGAAAGTGACCAC ((((((....)))..))) | -12.7 | 41.3 |
| GGCATTCGAAAGAAGCC (((.(((....)))))) | -25 | 48.5 |
| GATCGATCTTTCGATC ((((((....)))))) | -48.8 | 53.1 |
| GTGACGGGAAACTGTCAC (((((.(....).))))) | -37.8 | 54.8 |
| GCTGTGCGAAAGCTGAGC (((..((....))..))) | -16.6 | 49.1 |
| GCGCATGGAAACATACGC (((.(((....))).))) | -40.6 | 49.5 |
| GGCGAGGGAAACTTCGCC (((((.(....).))))) | -50.1 | 57.4 |
| GTTTGACGAAAGTCAAC (((.(((....)))))) | -14 | 46 |
| GAGGCCGAAAGGCCCTC ((((((....))).))) | -9.16 | 58 |
| GCCTTCGAAAGAAACGGC ((((((....)))..))) | -23.7 | 36.2 |
| GCAGCGGGAAACCGCCAC (..((((....))))..) | -8.97 | 29.8 |
| GATACCGGAAACGATATC ((((.((....)).)))) | -25.8 | 34.8 |
| GACGAGACGAAAGTCGTC (((..(((....)))))) | -13.8 | 49 |
| CGCGGACAATCCGCG ((((((...)))))) | -26.4 | 67.7 |
| GATCAGAGAGCTGATC ((((((....)))))) | -31 | 46.2 |
| GATCTACTGTTAGATC ((((((....)))))) | -32.4 | 40.9 |
| GATCATGCGAATGATC ((((((....)))))) | -46.8 | 53.8 |
| GGCCGTCGAAAGACTGCC (((.(((....))).))) | -42.8 | 56.8 |
| GGGACTACGAAAGTACCC (((..(((....)))))) | -19.5 | 36.1 |

| Sequence | folding enthalpy [1] [kcal/mol] | Tm [2] [°C] |
| --- | --- | --- |
| GCAAATCGAAAGATCTGC (((.(((....))).))) | -28.3 | 40.4 |
| GCGTAGCGAAAGCTAGGC ((.((((....)))).)) | -20.9 | 59.6 |
| GAAGACGAAAGTCGTTC ((((((....))).))) | -12.3 | 37.9 |
| GTTGCGGGAAACCGTAAC (((.(((....))).))) | -34.3 | 51.2 |
| GCCAAGCGAAAGCTAAGC ((..(((....)))..)) | -14.4 | 37.6 |
| GAGATCGGAAACGATCTC (((((((....))))))) | -43 | 66.8 |
| GATCCATGTTGGATC ((((((...)))))) | -36.8 | 52 |
| GCATCGCGAAAGCGTGC (((.(((....)))))) | -19.7 | 63.8 |
| GGTAACGGAAACGTCACC (((.(((....))).))) | -32 | 42.8 |
| GATCAAACACTTGATC ((((((....)))))) | -28.7 | 37.9 |
| CGCGGAAAGATCCGCG ((((((....)))))) | -33.8 | 64.2 |
| GATGGACGAAAGTCGATC (((.(((....))).))) | -25.9 | 49.6 |
| GATCCGTATCGGATC ((((((...)))))) | -30.3 | 57.3 |
| GCCCGAGGAAACTTGGGC ((((.((....)).)))) | -41.1 | 58.1 |
| GCCTAAACGAAAGTTGGC (((..(((....)))))) | -24.9 | 46.7 |
| GGTACCGGAAACGGTGTC (..((((....))))..) | -13.4 | 36.7 |
| CGCGGAACATCCGCG ((((((...)))))) | -27.5 | 69 |
| GCTTCAGGAAACCGAAGC (((((.(....).))))) | -35.9 | 46.3 |
| GCCCGAGCGAAAGCTGGC (((..(((....)))))) | -16.1 | 50.9 |
| GATCCATCCCTGGATC ((((((....)))))) | -35.4 | 51 |
| GTCAGCCGAAAGGCCGAC (((.(((....))).))) | -21.4 | 55.8 |
| GAACAGCGAAAGCTTTTC (((.(((....))).))) | -19.9 | 37.8 |
| GGTGGACCGAAAGGTACC (((..(((....)))))) | -13.4 | 45 |
